Data from publication PMC3327328 (Molecular Biology of the Cell, 2012).
Where two headings read alike, the source gives them in different places. Square brackets hold non-standard residues; d marks the D form. Ends that are not written are not given here. Peptide text beside a SMILES is read from it. pT = C[C@@H](OP(=O)(O)O)[C@H](N)C(=O)O

How the values were obtained:
[1] = biological target: human Survivin K62A (human) (UniProt O15392); test: ITC
[2] = biological target: human Survivin H80A (human) (UniProt O15392); test: ITC
[3] = biological target: X. laevis class B Survivin (xl wt, xSurvivin-B) (Xenopus laevis, UniProt Q8JGN5); test: ITC binding of histone H3 peptides to Xenopus Survivin class B wild type; details: pH 8.2, 25°C, HEPES:citric acid:Ches, 10 mM β-mercaptoethanol, single-site model, n/b = no binding
human Survivin H80R = human Survivin H80R (Homo sapiens, UniProt O15392, H80R); test: ITC binding of histone H3 peptides to human Survivin H80R; details: pH 6.8, 25°C, HEPES:citric acid:Ches, 10 mM β-mercaptoethanol, single-site model, n/b = no binding
Method in brief: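 Mutant human Survivin from bacteria, Ni2+-resin purified, octahistidine tag removed by thrombin, then Superdex200. ITC at pH 6.8 in citric acid–Ches–HEPES buffer, 25°C. 1.2 mM histone H3 tail peptide titrated into 0.1 mM protein over sixteen injections 180 s apart. Kd from a single-site fit with stoichiometry, ΔH and Ka variable, using a baseline offset for dilution heats.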

[4] = biological target: human Survivin (hs wt, class A) (Homo sapiens, UniProt O15392); test: ITC binding of histone H3 peptides to human Survivin wild type
human Survivin K62A [5] = biological target: human Survivin K62A (Homo sapiens, UniProt O15392, K62A); test: ITC binding of histone H3 peptides to human Survivin K62A
Method in brief: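 ITC at pH 7.8 with recombinant human Survivin K62A (bacterially expressed, His tag thrombin-cleaved, gel-filtered) binding H3T3ph(1-4) and unmodified H3(1-4) peptides. Syringe peptide 1.2 mM, cell protein 0.1 mM, sixteen injections 180 s apart. Kd from a single-binding-site model with stoichiometry, ΔH and Ka variable. Baseline offset corrects for heats of dilution.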

human Survivin wild type [6] = biological target: T1, human Survivin wild type (human, UniProt O15392 1-142); test: ITC
human Survivin wild type [7] = biological target: T1, human Survivin wild type; test: ITC; remark: listed apart in the source
[8] = biological target: T2, Xenopus laevis class B Survivin R89H (X. laevis, UniProt Q8JGN5 1-160, R89H); test: ITC
human Survivin wild type [9] = biological target: T1, human Survivin wild type; test: ITC; remark: listed apart in the source
human Survivin wild type [10] = biological target: T1, human Survivin wild type; test: ITC; remark: listed apart in the source
human Survivin wild type [11] = biological target: T1, human Survivin wild type; test: ITC; remark: listed apart in the source
[12] = biological target: T2, Xenopus laevis class B Survivin R89H; test: ITC; remark: listed apart in the source
human Survivin wild type [13] = biological target: T1, human Survivin wild type; test: ITC; remark: listed apart in the source
human Survivin wild type [14] = biological target: T1, human Survivin wild type; test: ITC; remark: listed apart in the source
human Survivin K62A [15] = biological target: human Survivin K62A (human, UniProt O15392 1-142, K62A); test: crystal structure
[16] = biological target: human Survivin wild type (human) (UniProt O15392); test: ITC
Chain of human Survivin wild type (human) (O15392 whole entry): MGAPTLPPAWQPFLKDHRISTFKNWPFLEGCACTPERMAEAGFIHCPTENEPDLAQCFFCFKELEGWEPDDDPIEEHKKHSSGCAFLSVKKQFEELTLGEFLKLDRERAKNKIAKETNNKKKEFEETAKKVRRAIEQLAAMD

T1 sequence (O15392 whole entry): as above
T2 sequence (Q8JGN5 whole entry R89H): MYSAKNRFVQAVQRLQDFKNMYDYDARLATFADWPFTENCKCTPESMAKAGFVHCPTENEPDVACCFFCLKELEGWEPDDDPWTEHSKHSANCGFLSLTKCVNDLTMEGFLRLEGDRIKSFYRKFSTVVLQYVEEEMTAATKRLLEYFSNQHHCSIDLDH
Chain of human Survivin K62A (human) (O15392 whole entry K62A): as the sequence (O15392 whole entry) above, with K62A counted along it
Chain of human Survivin H80A (human) (O15392 whole entry H80A): as the sequence (O15392 whole entry) above, with H80A counted along it
Chain of human Survivin (hs wt, class A) (O15392 whole entry): as the sequence (O15392 whole entry) above
Chain of human Survivin K62A (human, UniProt O15392 1-142, K62A) (O15392 whole entry K62A): as the sequence (O15392 whole entry) above, with K62A counted along it
Chain of human Survivin K62A (Homo sapiens, UniProt O15392, K62A) (O15392 whole entry K62A): as the sequence (O15392 whole entry) above, with K62A counted along it
Chain of X. laevis class B Survivin (xl wt, xSurvivin-B) (Q8JGN5 whole entry): as the sequence (Q8JGN5 whole entry R89H) above, with H89R counted along it
Chain of human Survivin H80R (O15392 whole entry H80R): as the sequence (O15392 whole entry) above, with H80R counted along it

“histone H3 N-terminal peptide ARTK, unmodified” was tested, and the Kd [1] was 31.3 µM, the dH [1] was -4.61 kcal/mol and the stoichiometry N [1] was 1.22. The Kd [2] was 236 µM, the dH [2] was -3.3 kcal/mol and the stoichiometry N [2] was 0.99.

For `C[C@H](N)C(=O)N[C@@H](CCCNC(=N)N)C(=O)N[C@H](C(=O)N[C@@H](CCCCN)C(=O)N[C@@H](CCC(N)=O)C(=O)N[C@H](C(=O)N[C@@H](C)C(=O)N[C@@H](CCCNC(=N)N)C(=O)N[C@@H](CCCCN)C(=O)N[C@@H](CO)C(=O)N[C@H](C(=O)NCC(=O)O)[C@@H](C)O)[C@@H](C)O)[C@@H](C)O` [H3T3(1-12)], the “Kd (dissociation constant)” value [3] was “n/b” and the “Kd (dissociation constant)” value (human Survivin H80R) was “n/b”.

In the case of `C[C@H](N)C(=O)N[C@@H](CCCNC(=N)N)C(=O)N[C@H](C(=O)N[C@@H](CCCCN)C(=O)O)[C@@H](C)O` [H3T3(1-4)] (H-ARTK-OH), the Kd [4] is reported as 60.6 ± 4 µM and the Kd (human Survivin K62A [5]) is reported as 31.3 ± 2 µM.

AR[pT]KQTARKSTG [histone H3 N-terminal peptide ARTphKQTARKSTG, phosphorylated on T3] was tested, and the dH (human Survivin wild type [6]) was -6.85 ± 0.02 kcal/mol, the “stoichiometry N” value (human Survivin wild type [6]) was 1.01 ± 0.002 and the dH (human Survivin wild type [7]) was -5.64 ± 0.02 kcal/mol. For the same molecule, the “stoichiometry N” value (human Survivin wild type [7]) was 1.13 ± 0.001, the dH [8] was -4.57 ± 0.04 kcal/mol and the “stoichiometry N” value [8] was 1.09 ± 0.004. For the same molecule, the dH (human Survivin wild type [9]) was -4.65 ± 0.05 kcal/mol, the “stoichiometry N” value (human Survivin wild type [9]) was 1.12 ± 0.01 and the dH (human Survivin wild type [10]) was -4.88 ± 0.03 kcal/mol. For the same molecule, the “stoichiometry N” value (human Survivin wild type [10]) was 1.03 ± 0.002, the dH (human Survivin wild type [11]) was -0.67 ± 0.05 kcal/mol and the “stoichiometry N” value (human Survivin wild type [11]) was 1.35 ± 0.06. The dH [12] was -0.87 ± 0.015 kcal/mol, the “stoichiometry N” value [12] was 1.04 ± 0.01 and the dH (human Survivin wild type [13]) was -4.13 ± 0.22 kcal/mol. The “stoichiometry N” value (human Survivin wild type [13]) was 1.23 ± 0.02, the dH (human Survivin wild type [14]) was -4.72 ± 0.06 kcal/mol and the “stoichiometry N” value (human Survivin wild type [14]) was 1.2 ± 0.01.

ARTKQTARKSTG [histone H3 N-terminal peptide ARTKQTARKSTG, unmodified] was tested, and the Kd (human Survivin wild type [6]) was 21.4 ± 3.2 µM, the dH (human Survivin wild type [6]) was -4.32 ± 0.23 kcal/mol and the “stoichiometry N” value (human Survivin wild type [6]) was 1.37 ± 0.04. For the same molecule, the Kd (human Survivin wild type [7]) was 11.8 ± 1 µM, the dH (human Survivin wild type [7]) was -2.49 ± 0.06 kcal/mol and the “stoichiometry N” value (human Survivin wild type [7]) was 1.26 ± 0.01. For the same molecule, the Kd [8] was 5.21 ± 0.39 µM, the dH [8] was -2.69 ± 0.04 kcal/mol and the “stoichiometry N” value [8] was 1.15 ± 0.01. For the same molecule, the binding result (human Survivin K62A [15]) was “binds”, the Kd (human Survivin wild type [9]) was 13.3 ± 0.7 µM and the dH (human Survivin wild type [9]) was -3.21 ± 0.05 kcal/mol. For the same molecule, the “stoichiometry N” value (human Survivin wild type [9]) was 1.36 ± 0.01, the Kd (human Survivin wild type [10]) was 9.67 ± 0.31 µM and the dH (human Survivin wild type [10]) was -2.79 ± 0.02 kcal/mol. The “stoichiometry N” value (human Survivin wild type [10]) was 1.29 ± 0.01, the Kd (human Survivin wild type [11]) was 21 ± 1.8 µM and the dH (human Survivin wild type [11]) was -1.89 ± 0.04 kcal/mol. The “stoichiometry N” value (human Survivin wild type [11]) was 1.56 ± 0.02, the Kd [12] was 12.9 ± 1.4 µM and the dH [12] was -2.72 ± 0.06 kcal/mol. The “stoichiometry N” value [12] was 1.34 ± 0.02, the Kd (human Survivin wild type [13]) was 30.2 ± 1.2 µM and the dH (human Survivin wild type [13]) was -3.43 ± 0.05 kcal/mol. The “stoichiometry N” value (human Survivin wild type [13]) was 1.32 ± 0.01, the Kd (human Survivin wild type [14]) was 17.1 ± 0.8 µM and the dH (human Survivin wild type [14]) was -3.32 ± 0.05 kcal/mol. The “stoichiometry N” value (human Survivin wild type [14]) was 1.33 ± 0.01.

Work on AR[pT]K [histone H3 N-terminal peptide ARTphK, phosphorylated on T3] yielded a Kd [16] of 61.7 µM, a dH [16] of -2.12 kcal/mol and a stoichiometry N [16] of 1.05.

ARTK [histone H3 N-terminal peptide ARTK, unmodified] gave a Kd [16] of 60.6 µM, a dH [16] of -3.16 kcal/mol and a stoichiometry N [16] of 1.27.
